Experimental data: ChEMBL document CHEMBL3769317, “Aminothiazoles as Potent and Selective Sirt2 Inhibitors: A Structure-Activity Relationship Study” (J Med Chem, 2016)

Tests used:
[1] = biological target: T1, NAD-dependent protein deacetylase sirtuin-2 (Homo sapiens, UniProt Q8IXJ6); assay: Inhibition of N-terminal his6-tagged human SIRT2 (25 to 389 amino acids) using ZMAL as substrate after 4 hrs by fluorescence-based microplate reader method
T1 sequence (Q8IXJ6 whole entry): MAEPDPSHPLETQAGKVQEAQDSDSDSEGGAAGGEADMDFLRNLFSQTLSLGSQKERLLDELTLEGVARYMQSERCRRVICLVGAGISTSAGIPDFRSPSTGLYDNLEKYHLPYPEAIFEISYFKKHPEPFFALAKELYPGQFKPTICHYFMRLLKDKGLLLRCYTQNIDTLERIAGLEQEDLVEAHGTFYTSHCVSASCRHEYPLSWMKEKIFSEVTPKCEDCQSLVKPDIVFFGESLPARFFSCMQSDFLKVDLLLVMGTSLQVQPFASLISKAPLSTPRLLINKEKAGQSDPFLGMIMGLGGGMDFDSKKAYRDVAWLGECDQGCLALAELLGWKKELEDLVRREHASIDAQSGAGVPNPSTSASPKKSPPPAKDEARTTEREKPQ

[2] = biological target: T2, NAD-dependent protein deacetylase sirtuin-1 (Homo sapiens) (UniProt Q96EB6); assay: Inhibition of GST-tagged human SIRT1 (133 to 747 amino acids) using ZMAL as substrate at 200 uM after 4 hrs by fluorescence-based microplate reader method
T2 sequence (whole entry): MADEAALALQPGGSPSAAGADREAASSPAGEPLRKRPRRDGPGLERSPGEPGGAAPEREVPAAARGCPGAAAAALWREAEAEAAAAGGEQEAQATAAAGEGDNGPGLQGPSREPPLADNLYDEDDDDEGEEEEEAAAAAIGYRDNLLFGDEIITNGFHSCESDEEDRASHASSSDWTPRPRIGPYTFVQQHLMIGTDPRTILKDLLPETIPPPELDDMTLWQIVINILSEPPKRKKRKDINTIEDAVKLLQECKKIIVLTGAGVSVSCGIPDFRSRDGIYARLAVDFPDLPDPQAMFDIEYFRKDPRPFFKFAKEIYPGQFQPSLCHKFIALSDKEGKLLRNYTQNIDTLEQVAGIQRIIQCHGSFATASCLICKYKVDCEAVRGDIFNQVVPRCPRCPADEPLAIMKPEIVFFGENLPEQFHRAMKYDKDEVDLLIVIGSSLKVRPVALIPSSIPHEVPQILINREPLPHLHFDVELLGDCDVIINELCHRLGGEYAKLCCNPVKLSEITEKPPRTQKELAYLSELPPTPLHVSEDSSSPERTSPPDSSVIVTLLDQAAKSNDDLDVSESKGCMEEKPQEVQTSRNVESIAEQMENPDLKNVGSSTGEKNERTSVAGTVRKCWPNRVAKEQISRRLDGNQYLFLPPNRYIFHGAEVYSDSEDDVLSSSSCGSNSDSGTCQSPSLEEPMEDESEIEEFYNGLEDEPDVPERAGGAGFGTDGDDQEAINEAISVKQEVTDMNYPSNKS

[3] = biological target: T3, NAD-dependent protein deacetylase sirtuin-2 (Homo sapiens) (UniProt Q8IXJ6); assay: Inhibition of N-terminal his6-tagged human SIRT2 (25 to 389 amino acids) using ZMAL as substrate at 50 uM after 4 hrs by fluorescence-based microplate reader method
T3 sequence (whole entry): T1 sequence (Q8IXJ6 whole entry)
How it was run: (§1)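 Fluorogenic deacetylation assay: hSirt1 133-747 or hSirt2 25-389 in 50 mM Tris, 137 mM NaCl, 2.7 mM KCl, pH 8.0, with NAD+ 500 µM and ZMAL (Cbz-Lys(acetyl)-AMC) 10,5 µM final, inhibitor in DMSO (5% v/v final). Control conversion kept near 15-30%. 4 h at 37 °C, then trypsin/nicotinamide stop for 20 min at 37 °C. Fluorescence read at 390/460 nm. % inhibition taken against no-inhibitor controls. At least duplicates.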

[4] = biological target: T3, NAD-dependent protein deacetylase sirtuin-2 (Homo sapiens); assay: Inhibition of N-terminal his6-tagged human SIRT2 (25 to 389 amino acids) using ZMAL as substrate at 500 uM after 4 hrs by fluorescence-based microplate reader method; how it was run: as §1
[5] = biological target: T3, NAD-dependent protein deacetylase sirtuin-2 (Homo sapiens); assay: Inhibition of N-terminal his6-tagged human SIRT2 (25 to 389 amino acids) using ZMAL as substrate at 250 uM after 4 hrs by fluorescence-based microplate reader method; how it was run: as §1
[6] = biological target: T3, NAD-dependent protein deacetylase sirtuin-2 (Homo sapiens); assay: Inhibition of N-terminal his6-tagged human SIRT2 (25 to 389 amino acids) using ZMAL as substrate at 10 uM after 4 hrs by fluorescence-based microplate reader method; how it was run: as §1

| Structure (SMILES) | IC50 [1] [µM] | inhibition [2] [%] | inhibition [3] [%] | other results |
| --- | --- | --- | --- | --- |
| CCCc1cc(O)nc(SCC(=O)Nc2ncc(Cc3cccc4ccccc34)s2)n1 | 127 | 22 |  |  |
| Cc1cc(C)nc(SCC(=O)Nc2nnc(-c3ccccc3)s2)n1 |  | < 10 | 20 |  |
| Cc1cc(C)nc(SC(C)C(=O)Nc2ncc(Cc3cccc4ccccc34)s2)n1 (racemic) | 0.42 | 17 |  |  |
| Cc1cc(C)nc(SCC(=O)Nc2ncc(Cc3c(C)ccc4ccccc34)s2)n1 | 0.31 | < 10 |  |  |
| Cc1cc(C)nc(SCC(=O)N(C)c2ncc(Cc3cccc4ccccc34)s2)n1 | > 100 | < 10 |  |  |
| CCC(Sc1nc(C)cc(C)n1)C(=O)Nc1ncc(Cc2cccc3ccc(Cl)cc23)s1 (racemic) | 0.32 | < 10 |  |  |
| Cc1cc(C)nc(SCC(=O)Nc2ncc(Cc3cccc4cc(Cl)ccc34)s2)n1 | 0.48 | 20 |  |  |
| Cc1cc(C)nc(SCC(=O)Nc2nc(-c3ccc4ccccc4c3)cs2)n1 |  | 23 | 35 |  |
| Cc1ccccc1Cc1cnc(NC(=O)CSc2ncccn2)s1 |  | 11 | < 10 |  |
| Cc1cc(C)nc(SC(C)C(=O)Nc2ncc(Cc3ccc(-c4ccccc4)cc3)s2)n1 (racemic) | 33 | 14 |  |  |
| Cc1cc(C)nc(SCC(=O)Nc2nnc(C)s2)n1 |  | < 10 | < 10 |  |
| Cc1cc(C)nc(SCC(=O)Nc2ncc(Cc3cccc4ccc(Br)cc34)s2)n1 | 0.21 | < 10 |  |  |
| COc1ccc(Cc2cnc(NC(=O)C(C)Sc3nc(C)cc(C)n3)s2)cc1 (racemic) | 14.6 | 27 |  |  |
| CCOc1cccc(Cc2cnc(NC(=O)CSc3nc(C)cc(C)n3)s2)c1 | 1.33 | < 10 |  |  |
| CCOc1ccc2nc(NC(=O)CSc3nc(C)cc(C)n3)sc2c1 | 77.8 | 16 |  |  |
| CCc1cc(CC)nc(SCC(=O)Nc2ncc(Cc3ccc(-c4ccccc4)cc3)s2)n1 |  | 10 | 31 |  |
| Cc1cc(C)nc(SCC(=O)Nc2nnc(Cc3ccccc3)s2)n1 |  | < 10 | 18 |  |
| CC(=O)Nc1ncc(Cc2cccc3ccccc23)s1 |  | < 10 | < 10 | inhibition [4]: 84% |
| Cc1cc(C)nc(S[C@H](C)C(=O)Nc2ncc(Cc3cccc4ccccc34)s2)n1 | 9.77 | < 10 |  |  |
| Cc1cc(C)nc(SCC(=O)Nc2nnc(Cc3ccc(Br)cc3)s2)n1 | 168 | < 10 |  |  |

| Structure (SMILES) | IC50 [1] [µM] | inhibition [2] [%] | inhibition [3] [%] | other results |
| --- | --- | --- | --- | --- |
| Cc1cc(C)nc(SCC(=O)Nc2ncc(C)s2)n1 |  | < 10 |  | inhibition [5]: 24% |
| Cc1cc(C)nc(SCC(=O)Nc2ncc(Cc3ccc4ccccc4c3)s2)n1 |  | < 10 |  |  |
| CC(Sc1ncccn1)C(=O)Nc1ncc(Cc2cccc3ccccc23)s1 (racemic) | 1.92 | 21 |  |  |
| Cc1cc(C)nc(SCC(=O)Nc2nnc(Cc3ccc(Cl)cc3)s2)n1 | 30.9 | < 10 |  |  |
| Cc1cc(C)nc(SCC(=O)Nc2ncc(Cc3ccccc3C)s2)n1 |  | 14 | 52 |  |
| Cc1cc(C)nc(S[C@@H](C)C(=O)Nc2ncc(Cc3cccc4ccccc34)s2)n1 | 0.26 | < 10 |  |  |
| Cc1cc(C)nc(SC(C)C(=O)Nc2ncc(Cc3cccc4ccc(Cl)cc34)s2)n1 (racemic) | 0.54 | < 10 |  |  |
| Cc1cc(C)nc(SCC(=O)Nc2ncc(C(=O)Nc3cccc4ccccc34)s2)n1 | 33 | < 10 |  |  |
| Cc1nc(SCC(=O)Nc2ncc(Cc3cccc4ccccc34)s2)nc(C)c1C | 15 | < 10 |  |  |
| CC(=O)Nc1ncc(C)s1 |  | < 10 | < 10 |  |
| CCc1cc(CC)nc(SCC(=O)Nc2ncc(Cc3ccc(Cl)cc3)s2)n1 |  | 18 | 38 |  |
| O=C(CSc1ncccn1)Nc1ncc(Cc2ccccc2)s1 |  | 12 |  |  |
| Cc1cc(C)cc(SCC(=O)Nc2ncc(Cc3cccc4ccccc34)s2)c1 | 207 | 16 |  |  |
| Cc1cc(O)nc(SCC(=O)Nc2ncc(Cc3cccc4ccccc34)s2)n1 |  | < 10 | 35 |  |
| COc1ccc(Cc2cnc(NC(=O)CSc3nc(C)cc(C)n3)s2)cc1 |  | < 10 | 48 |  |
| Cc1cc(C)nc(SCC(=O)Nc2ncc(Cc3ccc(Cl)cc3)s2)n1 | 3.4 | < 10 |  |  |
| O=C(CSc1cccc(O)c1)Nc1ncc(Cc2cccc3ccccc23)s1 | 143 | < 10 |  |  |
| CCc1cc(CC)nc(SCC(=O)Nc2ncc(Cc3ccc(OC)cc3)s2)n1 |  | 17 | 48 |  |
| Cc1cc(C)nc(SCC(=O)Nc2nnc(Cc3cccc4ccccc34)s2)n1 | 1.89 | < 10 |  |  |
| O=C(CSc1ccc(Cl)cc1)Nc1ncc(Cc2cccc3ccccc23)s1 |  | < 10 | < 10 |  |

| Structure (SMILES) | IC50 [1] [µM] | inhibition [2] [%] | inhibition [3] [%] | other results |
| --- | --- | --- | --- | --- |
| CCc1cc(CC)nc(SC(C)C(=O)Nc2ncc(Cc3ccc(OC)cc3)s2)n1 (racemic) |  | 18 | 40 |  |
| Nc1cc(N)nc(SCC(=O)Nc2ncc(Cc3cccc4ccccc34)s2)n1 |  | < 10 | 25 |  |
| O=C(CSc1ncccn1)Nc1ncc(Cc2cccc3ccccc23)s1 | 2.34 | 17 |  |  |
| CCc1cc(CC)nc(SCC(=O)Nc2ncc(Cc3cccc4ccccc34)s2)n1 | 45.6 | < 10 |  |  |
| Cc1ccnc(SCC(=O)Nc2ncc(Cc3cccc4ccccc34)s2)n1 | 1.45 | < 10 |  |  |
| O=C(CSc1nnc(-c2ccccc2)c(-c2ccccc2)n1)Nc1nnc(-c2ccccc2)s1 | 19.9 | < 10 |  |  |
| Cc1cc(C)nc(SCC(=O)Nc2nnc(C(F)(F)F)s2)n1 | 503 | 12 |  |  |
| CCC(Sc1nc(C)cc(C)n1)C(=O)Nc1ncc(Cc2cccc3ccccc23)s1 (racemic) | 0.54 | 35 |  |  |
| Cc1cccc(Cc2cnc(NC(=O)CSc3nc(C)cc(C)n3)s2)c1 | 1.64 | 18 |  |  |
| Cc1cc(C)nc(SCC(=O)Nc2ncc(Cc3ccc(-c4ccccc4)cc3)s2)n1 | 164 | 29 |  |  |
| Cc1ccc(Cc2cnc(NC(=O)CSc3nc(C)cc(C)n3)s2)cc1 | 4.72 | 16 |  |  |
| COc1ccc(Cc2cnc(NC(=O)/C=C/c3ccco3)s2)cc1 |  | 28 | 18 |  |
| Nc1ccccc1SCC(=O)Nc1ncc(Cc2cccc3ccccc23)s1 |  | < 10 | 36 |  |
| CCCCCC(=O)Nc1ncc(Cc2cccc3ccccc23)s1 |  | < 10 | 48 | inhibition [4]: 77%; inhibition [6]: < 10% |
| O=C(CSc1nc(-c2ccccc2)cc(-c2ccccc2)n1)Nc1ncc(Cc2ccc(Cl)cc2)s1 |  | 11 | 46 |  |
| CCc1cc(CC)nc(SCC(=O)Nc2ncc(Cc3cccc(C)c3)s2)n1 |  | < 10 | < 10 |  |
| NC(=O)c1ccc[n+](CC(=O)Nc2ncc(Cc3cccc4ccccc34)s2)c1 | 289 | 39 |  |  |
| Cc1cc(C)nc(SCC(N)=O)n1 |  | < 10 | < 10 |  |
